{
  "source": "ChEMBL document CHEMBL2311266",
  "about": "“Isolation and identification of β-hematin inhibitors from Flacourtia indica as promising antiplasmodial agents” (Eur J Med Chem, 2013)",
  "key": {"Plasmodium falciparum [1]": {"test_system": "Plasmodium falciparum", "assay": "Antiplasmodial activity against chloroquine-sensitive Plasmodium falciparum 3D7 after 72 hrs by SYBR green assay", "assay_type": "functional, organism-based", "conditions": "3D7, 72 h", "how_it_was_run": "(§1)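 Compounds dissolved in DMSO (5 mg/mL or 10 mM stock), two-fold serial dilutions. Asynchronous culture (>80% rings) at 1.0% cell suspension, 0.8% parasitemia, 72 h at 37 °C under 5% CO₂/air. Lysis buffer with 2× SYBR Green I added, 1 h at 37 °C. Fluorescence read at 485/530 nm. IC50 by logistic regression of dose-response curves, three replicates, chloroquine reference.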"}, "Plasmodium yoelii": {"test_system": "Plasmodium yoelii", "assay": "Antimalarial activity against Plasmodium yoelii infected in Swiss mouse assessed as inhibition of beta-hematin formation in plasma after 16 hrs by spectrophotometric analysis", "assay_type": "functional, organism-based", "how_it_was_run": "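P. yoelii-infected male Swiss mice (15-20 g; 1×10^5 infected RBCs); blood at 50% parasitemia taken in 2.0% citrate, plasma used. Mix: 100 mM sodium acetate pH 5.1, 50 µL plasma, 100 µM hemin, 1–50 µg compound per 1.0 mL; 37 °C 16 h shaking, triplicate. Pellet washed (Tris-SDS, water), dissolved in NaOH, A400; IC50 by non-linear regression.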"}, "[2]": {"assay": "Inhibition of H2O2-induced hemin degradation at 20 uM incubated for 10 mins prior to H2O2-induction measured after 30 mins by spectrophotometric analysis relative to control"}, "Plasmodium falciparum [3]": {"test_system": "Plasmodium falciparum", "assay": "Antiplasmodial activity against chloroquine-resistant Plasmodium falciparum K1 after 72 hrs by SYBR green assay", "assay_type": "functional, organism-based", "conditions": "K1, 72 h", "how_it_was_run": "as §1"}, "[4]": {"assay": "Selectivity index, ratio of CC50 for african green monkey Vero cells to IC50 for Plasmodium falciparum 3D7", "assay_type": "functional", "how_it_was_run": "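SI = CC50 (Vero, MTT, 72 h) / IC50 against P. falciparum 3D7. […] Read-out SYBR Green I fluorescence (ex 485, em 530 nm), logistic regression, triplicate.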"}, "[5]": {"assay": "Cytotoxicity against african green monkey Vero cells after 72 hrs by MTT assay", "assay_type": "cell-based", "conditions": "chlorocebus sabaeus", "how_it_was_run": "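Vero cells (1 × 10⁴) exposed to serial dilutions of test agents for 72 h; viability read by MTT. Three replicates; CC50 from non-linear regression of dose-response curves.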"}},
  "data": [
    {"smiles": "O=c1cc2c3c(cc4c(c3o1)C[C@H](O)[C@@H](c1ccc(O)c(O)c1)O4)Oc1cc(O)c(O)cc1-2", "note": "[MURURIN A]", "values": [
      {"measurement": "IC50", "setting": "Plasmodium falciparum [1]", "value": 1.2, "unit": "µM"},
      {"measurement": "IC50", "setting": "Plasmodium yoelii", "value": 8.3, "unit": "µM"},
      {"measurement": "inhibition", "setting": "[2]", "value": 37.5, "unit": "%"},
      {"measurement": "IC50", "setting": "Plasmodium falciparum [3]", "value": 1.3, "unit": "µM"},
      {"measurement": "Ratio CC50/IC50", "setting": "[4]", "value": 48.7},
      {"measurement": "CC50 at 72 h", "setting": "[5]", "value": 58.5, "unit": "µM"}
    ]},
    {"smiles": "O=C1C[C@@H](c2ccc(O)c(O)c2)c2c(O)cc3c(c2O1)C[C@H](O)[C@@H](c1ccc(O)c(O)c1)O3", "values": [
      {"measurement": "IC50", "setting": "Plasmodium falciparum [1]", "value": 1.1, "unit": "µM"},
      {"measurement": "IC50", "setting": "Plasmodium yoelii", "value": 10.1, "unit": "µM"},
      {"measurement": "inhibition", "setting": "[2]", "value": 23, "unit": "%"},
      {"measurement": "IC50", "setting": "Plasmodium falciparum [3]", "value": "> 5", "unit": "µM"},
      {"measurement": "Ratio CC50/IC50", "setting": "[4]", "value": 181.8},
      {"measurement": "CC50 at 72 h", "setting": "[5]", "value": 200, "unit": "µM"}
    ]},
    {"smiles": "O=C(O[C@H]1[C@H](Oc2ccc(O)cc2COC(=O)[C@@]2(O)[C@H](O)C=CC(=O)[C@@H]2O)O[C@H](CO)[C@@H](O)[C@@H]1O)c1ccccc1", "values": [
      {"measurement": "IC50", "setting": "Plasmodium falciparum [1]", "value": 4.4, "unit": "µM"},
      {"measurement": "IC50", "setting": "Plasmodium yoelii", "value": "> 50", "unit": "µM"},
      {"measurement": "IC50", "setting": "Plasmodium falciparum [3]", "value": "> 5", "unit": "µM"},
      {"measurement": "Ratio CC50/IC50", "setting": "[4]", "value": 17.6},
      {"measurement": "CC50 at 72 h", "setting": "[5]", "value": 77.3, "unit": "µM"}
    ]},
    {"smiles": "CCN(CC)CCCC(C)Nc1ccnc2cc(Cl)ccc12", "note": "(stereo not given) [CHLOROQUINE]", "values": [
      {"measurement": "IC50", "setting": "Plasmodium yoelii", "value": 7.7, "unit": "µM"},
      {"measurement": "inhibition", "setting": "[2]", "value": 53.5, "unit": "%"},
      {"measurement": "CC50 at 72 h", "setting": "[5]", "value": 126, "unit": "µM"}
    ]},
    {"smiles": "COc1cc(-c2cc(=O)c3c(O)cc(O[C@@H]4O[C@H](CO)[C@@H](O)[C@H](O)[C@H]4O)cc3o2)ccc1O", "values": [
      {"measurement": "IC50", "setting": "Plasmodium falciparum [1]", "value": 4.4, "unit": "µM"},
      {"measurement": "IC50", "setting": "Plasmodium yoelii", "value": "> 50", "unit": "µM"},
      {"measurement": "IC50", "setting": "Plasmodium falciparum [3]", "value": "> 5", "unit": "µM"},
      {"measurement": "Ratio CC50/IC50", "setting": "[4]", "value": 45.4},
      {"measurement": "CC50 at 72 h", "setting": "[5]", "value": 200, "unit": "µM"}
    ]},
    {"smiles": "O=C(OC[C@H]1O[C@@H](Oc2ccc(O)cc2CO)[C@H](O)[C@@H](O)[C@@H]1O)c1ccccc1", "note": "[POLIOTHYRSOSIDE]", "values": [
      {"measurement": "IC50", "setting": "Plasmodium falciparum [1]", "value": 8.1, "unit": "µM"},
      {"measurement": "IC50", "setting": "Plasmodium yoelii", "value": "> 50", "unit": "µM"},
      {"measurement": "IC50", "setting": "Plasmodium falciparum [3]", "value": "> 25", "unit": "µM"},
      {"measurement": "Ratio CC50/IC50", "setting": "[4]", "value": 16.8},
      {"measurement": "CC50 at 72 h", "setting": "[5]", "value": 136, "unit": "µM"}
    ]},
    {"smiles": "O=C(OC[C@H]1O[C@@H](Oc2ccc(O)cc2COC(=O)[C@@]2(O)[C@H](O)C=CC(=O)[C@@H]2O)[C@H](O)[C@@H](O)[C@@H]1O)c1ccccc1", "values": [
      {"measurement": "IC50", "setting": "Plasmodium falciparum [1]", "value": 3.6, "unit": "µM"},
      {"measurement": "IC50", "setting": "Plasmodium yoelii", "value": "> 50", "unit": "µM"},
      {"measurement": "IC50", "setting": "Plasmodium falciparum [3]", "value": "> 5", "unit": "µM"},
      {"measurement": "Ratio CC50/IC50", "setting": "[4]", "value": 32.9},
      {"measurement": "CC50 at 72 h", "setting": "[5]", "value": 118, "unit": "µM"}
    ]}
  ]
}
